According to PubChem BioAssay AID602126 (Broad Institute, 2011):
Calls of active or inactive are those of the source.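 The calls were made as follows: active = compounds cutting cell ATP light whose fitted AC50 is at most double the top dose tried; inconclusive = flat moderate signal loss, or an unreliable curve fit; inactive = the rest.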

system: ldlA[mSR-BI] CHO cells viability, CellTiter-Glo ATP luminescence, 24 h; test: cytotoxicity in ldlA[mSR-BI] CHO cells, dose response, cytotoxicity control for SR-BI HDL uptake inhibitor project, cell-based, CellTiter-Glo luminescence, 24 h, dry powder, set 5 (AID 602126); conditions: not given
Outline: (§1)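 Technique: CellTiter-Glo ATP luminescence; System: ldlA[mSR-BI] cells, cell viability measurement; Amount: 4,000 ldlA[mSR-BI] cells per well; Incubation: 24 h compound exposure at 37 °C, then 10 min with detection reagent.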

| SMILES | AC50 |
| --- | --- |
| C[C@@H]1CN([C@H](C)CO)C(=O)c2cc(NC(=O)Cc3cn(C)c4ccccc34)ccc2O[C@H]1CN(C)S(=O)(=O)c1ccc(Cl)cc1 | > 70 µM (inactive) |

system: not listed separately; test: as above; conditions: ldlA[mSR-BI] CHO cells viability, CellTiter-Glo ATP luminescence, 24 h; at 30 µM (top of the series)
Outline: as §1

| SMILES | activity change, negative = cytotoxicity |
| --- | --- |
| C[C@H]1CN([C@@H](C)CO)C(=O)c2cc(NC(=O)Cc3cn(C)c4ccccc34)ccc2O[C@H]1CN(C)S(=O)(=O)c1ccc(F)cc1 | -19.8% (inactive) |

same assay, conditions: ldlA[mSR-BI] CHO cells viability, CellTiter-Glo ATP luminescence, 24 h; at 35 µM (top of the series)

| SMILES | activity change, negative = cytotoxicity |
| --- | --- |
| C[C@@H]1CN([C@H](C)CO)C(=O)c2cc(NC(=O)Cc3cn(C)c4ccccc34)ccc2O[C@H]1CN(C)S(C)(=O)=O | -4.54% (inactive) |
| CC(OC(=O)c1cccc(NS(C)(=O)=O)c1)C(=O)Nc1ccc(N2CCOCC2)cc1 (stereo not drawn) | -6.16% (inactive) |
| CC(C(=O)NC1CCCC1)N(C(=O)Cn1nnc(-c2ccc3c(c2)OCO3)n1)C1CCOCC1 (stereo not drawn) | -7.76% (inactive) |
| COc1ccc(-c2nnn(CC(=O)N(C3CC3)C(C)C(=O)NC3CCCC3)n2)cc1OC (stereo not drawn) | -16% (inactive) |
| C[C@H](CO)N1C[C@H](C)[C@H](CN(C)S(=O)(=O)c2ccc(F)cc2)Oc2ccc(NC(=O)Cc3ccccc3)cc2C1=O | -6.53% (inactive) |
| C[C@H]1CN([C@@H](C)CO)C(=O)c2cc(NC(=O)Cc3cn(C)c4ccccc34)ccc2O[C@@H]1CN(C)S(=O)(=O)c1ccc(F)cc1 | -15.6% (inactive) |
| C[C@H](CO)N1C[C@H](C)[C@H](CN(C)S(=O)(=O)c2ccc(Cl)cc2)Oc2ccc(NC(=O)Cc3cn(C)c4ccccc34)cc2C1=O | -19.4% (inactive) |
| COc1cccc(-c2nnn(CC(=O)N(C3CCCCC3)C(C)C(=O)NC3CCCC3)n2)c1 (stereo not drawn) | -12.4% (inactive) |
| CC(C)(C)NC(=O)N1CCN(c2ncccc2C(F)(F)F)CC1 | -9.57% (inactive) |
| COc1ccc(-c2nnn(CC(=O)N(C3CCCCC3)C(C)C(=O)NC(C)C)n2)cc1OC (stereo not drawn) | -0.753% (inactive) |
| CCC(=O)N1CCc2cc(-c3csc(NC(=O)c4ccc(F)c(OC)c4)n3)ccc21 | -10.7% (inactive) |
| CCC(=O)Nc1ccc(-c2csc(NC(=O)c3ccco3)n2)cc1 | -1.37% (inactive) |
| CCC(=O)N1CCc2cc(-c3csc(NC(=O)c4cc5cccnc5o4)n3)ccc21 | -0.539% (inactive) |
| CCOC(=O)Nc1cccc(NC(=O)c2cc(OC)cc(OC)c2)c1 | -19.4% (inactive) |
| COc1ccc(-c2nnn(CC(=O)N(C3CCCCC3)C(C)C(=O)NC(C)(C)C)n2)cc1OC (stereo not drawn) | -2.38% (inactive) |
| C[C@H]1CN([C@@H](C)CO)C(=O)c2cccc(NS(C)(=O)=O)c2O[C@@H]1CN(C)Cc1ccc(Cl)c(Cl)c1 | -10.3% (inactive) |
| COc1ccc(-c2nnn(CC(=O)N(C3CCCCC3)C(C)C(=O)NC3CCCC3)n2)cc1OC (stereo not drawn) | -8.68% (inactive) |
| C[C@H](CO)N1C[C@H](C)[C@H](CN(C)S(=O)(=O)c2ccc(F)cc2)Oc2ccc(NS(C)(=O)=O)cc2C1=O | 11.2% (inactive) |
| COc1ccc(-c2nnn(CC(=O)N(C3CCCCC3)C(C)C(=O)NC3CC3)n2)cc1OC (stereo not drawn) | -10.4% (inactive) |
| C[C@@H]1CN([C@H](C)CO)C(=O)c2cc(NC(=O)Cc3cn(C)c4ccccc34)ccc2O[C@H]1CN(C)S(=O)(=O)c1ccc(Cl)cc1 | -18.6% (inactive) |
| CCC(=O)N1CCc2cc(-c3csc(NC(=O)c4cocn4)n3)ccc21 | -6.6% (inactive) |
| CC(C(=O)NC1CCCC1)N(C(=O)Cn1nnc(-c2ccccc2F)n1)C1CCCCC1 (stereo not drawn) | -27.4% (inactive) |
| Cc1cc(C(=O)C(C)OC(=O)C2=NNC(=O)CC2)c(C)n1-c1ccc(OC(F)F)cc1 (stereo not drawn) | -26.5% (inactive) |
| CCCn1ccc2cc(-c3csc(NC(=O)c4ccco4)n3)ccc21 | -34.1% (inactive) |
| COc1ccc(-c2nnn(CC(=O)N(C)C(C)C(=O)NC3CCCC3)n2)cc1OC (stereo not drawn) | -6.96% (inactive) |
| C[C@H]1CN([C@@H](C)CO)C(=O)c2cccc(NC(=O)Nc3ccccc3)c2O[C@@H]1CN(C)C | -7.64% (inactive) |

| SMILES | activity change, negative = cytotoxicity |
| --- | --- |
| CCC(=O)N1CCc2cc(-c3cnc(NC(=O)c4ccco4)[nH]3)ccc21 | 2.33% (inactive) |
| CNC[C@@H]1Oc2ccc(NC(=O)Cc3cn(C)c4ccccc34)cc2C(=O)N([C@H](C)CO)C[C@H]1C | 2.26% (inactive) |
| Nc1ccc(C(=O)Nc2ccc(-c3nc4ccc(NC(=O)c5ccc(N)cc5)cc4[nH]3)cc2)cc1 | -13.9% (inactive) |
| C[C@H]1CN([C@@H](C)CO)C(=O)c2cccc(NC(=O)Nc3ccccc3)c2O[C@@H]1CN(C)Cc1ccc(C(F)(F)F)cc1 | -30.4% (inactive) |
| Cc1ccc(-c2nnn(CC(=O)N(C3CCCCC3)C(C)C(=O)NC3CCCC3)n2)cc1 (stereo not drawn) | -2.67% (inactive) |
| C[C@@H]1CN([C@H](C)CO)C(=O)Cc2cc(NC(=O)Cc3cn(C)c4ccccc34)ccc2O[C@H]1CN(C)S(=O)(=O)c1ccc(F)cc1 | -14% (inactive) |
| C[C@@H]1CN([C@@H](C)CO)C(=O)c2cc(NC(=O)Cc3cn(C)c4ccccc34)ccc2O[C@H]1CN(C)S(=O)(=O)c1ccc(F)cc1 | -9.34% (inactive) |
| C[C@H]1CN([C@@H](C)CO)C(=O)c2cccc(NC(=O)Nc3ccccc3)c2O[C@@H]1CN(C)S(C)(=O)=O | 1.04% (inactive) |
| O=C(Nc1ccc(-c2nc3ccc(NC(=O)c4ccccc4[N+](=O)[O-])cc3[nH]2)cc1)c1ccccc1[N+](=O)[O-] | -15.1% (inactive) |
| C[C@@H]1CN([C@H](C)CO)C(=O)c2cc(NC(=O)Cc3cn(C)c4ccccc34)ccc2O[C@H]1CN(C)C(=O)Nc1ccc(F)cc1 | -8.77% (inactive) |
| CC(C)OCCCNC(=O)c1ccc(C2SCC(=O)N2Cc2ccco2)cc1 (stereo not drawn) | -15.7% (inactive) |
| CCC(=O)N1CCc2cc(-c3csc(/N=C(/OC)c4cc(OC)cc(OC)c4)n3)ccc21 | -10.7% (inactive) |
| C[C@H](CO)N1C[C@H](C)[C@@H](CN(C)S(=O)(=O)c2ccc(F)cc2)Oc2ccc(NC(=O)Cc3cn(C)c4ccccc34)cc2C1=O | -14% (inactive) |
| CC(C(=O)NC1CCCC1)N(C(=O)Cn1nnc(-c2ccccc2Cl)n1)C1CCCCC1 (stereo not drawn) | -11.7% (inactive) |
| C[C@H]1CN([C@@H](C)CO)C(=O)c2cccc(NC(=O)Nc3ccccc3)c2O[C@@H]1CN(C)Cc1ccc(Cl)c(Cl)c1 | -98.2% (inactive) |
| CC(C(=O)NC1CCCC1)N(C(=O)Cn1nnc(-c2ccc(F)cc2)n1)C1CCCCC1 (stereo not drawn) | -24.9% (inactive) |
| Cc1cc(C)c2c(c1)NC(c1cc3c(cc1Br)OCO3)C1CC=CC21 (stereo not drawn) | -26.7% (inactive) |
| O=C(Nc1ccc(-c2nc3cc(NC(=O)c4ccc(NC(=O)c5cccc6ccccc56)cc4)ccc3[nH]2)cc1)c1ccc(NC(=O)c2cccc3ccccc23)cc1 | -8.2% (inactive) |
| CCC(=O)N1CCc2cc(-c3csc(NC(=O)C4CCCC4)n3)ccc21 | 0.408% (inactive) |
| CCC(=O)N1CCc2cc(-c3cnc(NC(C)=O)[nH]3)ccc21 | -35.4% (inactive) |
| O=C(Nc1nc(-c2ccc3c(c2)CCN3C(=O)C2CC2)cs1)c1ccco1 | -26.1% (inactive) |
| C[C@@H]1CN([C@@H](C)CO)C(=O)c2cc(NC(=O)Cc3cn(C)c4ccccc34)ccc2O[C@H]1CN(C)S(=O)(=O)c1ccc(Cl)cc1 | -7.85% (inactive) |
| C[C@H](CO)N1C[C@H](C)[C@H](CN(C)S(=O)(=O)c2ccc(F)cc2)Oc2ccc(NC(=O)CCC(F)(F)F)cc2C1=O | -2.53% (inactive) |
| COC(=O)N1CCc2cc(-c3csc(NC(=O)c4ccco4)n3)ccc21 | -18.6% (inactive) |
| COc1ccccc1-c1nnn(CC(=O)N(C2CCCCC2)C(C)C(=O)NC2CCCC2)n1 (stereo not drawn) | 1.77% (inactive) |
